Source: ChEMBL document CHEMBL1833810, “Synthesis and study of a series of 3-arylcoumarins as potent and selective monoamine oxidase B inhibitors” (J Med Chem, 2011)

How the values were obtained:
[1] = molecular target: T1, Amine oxidase [flavin-containing] A (Homo sapiens, UniProt P21397); experiment: Inhibition of human recombinant MAO-A expressed in insect BT1-TN-5B1-4 cells assessed as production of hydrogen peroxide from p-tyramine at 100 uM up to 15 mins by amplex red-based fluorometric assay; details: 0.25 h; for inhibition (INH): 100 µM
T1 sequence (P21397 whole entry): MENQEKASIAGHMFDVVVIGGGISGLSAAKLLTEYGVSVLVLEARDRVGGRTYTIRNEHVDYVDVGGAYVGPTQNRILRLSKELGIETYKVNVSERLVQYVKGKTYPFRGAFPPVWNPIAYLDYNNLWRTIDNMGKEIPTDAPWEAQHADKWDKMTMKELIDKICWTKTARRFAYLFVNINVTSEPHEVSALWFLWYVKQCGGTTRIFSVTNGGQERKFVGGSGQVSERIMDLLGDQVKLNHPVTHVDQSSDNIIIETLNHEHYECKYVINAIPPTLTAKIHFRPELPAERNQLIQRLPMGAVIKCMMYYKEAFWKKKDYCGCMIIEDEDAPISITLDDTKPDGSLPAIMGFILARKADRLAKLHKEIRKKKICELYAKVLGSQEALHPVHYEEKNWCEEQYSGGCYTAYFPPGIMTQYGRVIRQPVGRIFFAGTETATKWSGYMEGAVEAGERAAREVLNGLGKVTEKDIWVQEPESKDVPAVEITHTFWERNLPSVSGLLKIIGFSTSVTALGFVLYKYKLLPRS
Procedure, shortened: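 Recombinant hMAO-A came from microsomes of baculovirus-infected BTI-TN-5B1-4 insect cells, at 1.1 μg protein. It was preincubated with the test drug in 0.05 M sodium phosphate, pH 7.4, for 15 min at 37 °C. The reaction was started with 200 μM Amplex Red, 1 U/mL HRP and 1 mM p-tyramine (final). H2O2-derived resorufin fluorescence (ex 545, em 590 nm) was read over 15 min. Enzyme-free background was subtracted against vehicle controls. 100 μM was the highest concentration tested.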

[2] = molecular target: T2, Amine oxidase [flavin-containing] B (Homo sapiens, UniProt P27338); experiment: Inhibition of human recombinant MAO-B expressed in insect BT1-TN-5B1-4 cells assessed as production of hydrogen peroxide from p-tyramine up to 15 mins by amplex red-based fluorometric assay; assay type: cell-based
T2 sequence (P27338 whole entry): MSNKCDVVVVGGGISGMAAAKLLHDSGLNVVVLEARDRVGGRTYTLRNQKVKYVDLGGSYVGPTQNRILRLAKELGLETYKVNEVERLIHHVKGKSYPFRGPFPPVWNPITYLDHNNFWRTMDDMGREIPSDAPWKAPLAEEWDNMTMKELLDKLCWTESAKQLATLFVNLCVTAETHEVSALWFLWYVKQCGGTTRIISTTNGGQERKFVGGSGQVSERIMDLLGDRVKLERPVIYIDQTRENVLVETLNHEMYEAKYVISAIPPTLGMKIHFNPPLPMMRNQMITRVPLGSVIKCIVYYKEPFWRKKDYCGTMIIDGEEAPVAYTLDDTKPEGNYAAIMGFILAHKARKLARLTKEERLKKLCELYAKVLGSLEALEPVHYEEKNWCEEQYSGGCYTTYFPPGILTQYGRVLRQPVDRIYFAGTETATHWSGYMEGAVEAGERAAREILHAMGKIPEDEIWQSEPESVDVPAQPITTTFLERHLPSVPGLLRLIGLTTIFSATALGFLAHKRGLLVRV

[3] = organism: Homo sapiens; experiment: Selectivity index, ratio of IC50 for human recombinant MAO-A to IC50 for human recombinant MAO-B
[4] = molecular target: T1, Amine oxidase [flavin-containing] A; experiment: Inhibition of human recombinant MAO-A expressed in insect BT1-TN-5B1-4 cells assessed as production of hydrogen peroxide from p-tyramine up to 15 mins by amplex red-based fluorometric assay
[5] = molecular target: T2, Amine oxidase [flavin-containing] B; experiment: Inhibition of human recombinant MAO-B expressed in insect BT1-TN-5B1-4 cells assessed as production of hydrogen peroxide from p-tyramine at 100 uM up to 15 mins by amplex red-based fluorometric assay; details: 0.25 h
Procedure, shortened: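 hMAO-B was used as microsomes from BTI-TN-5B1-4 insect cells infected with recombinant baculovirus, at 7.5 μg protein. It was preincubated for 15 min at 37 °C with the test drug in sodium phosphate buffer, 0.05 M, pH 7.4. The reaction was then started with final 200 μM Amplex Red, 1 U/mL horseradish peroxidase and 1 mM p-tyramine. Resorufin fluorescence (545/590 nm) was followed at 37 °C for 15 min, minus the no-enzyme background and relative to vehicle controls. The top concentration was 100 μM.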

Compound	inhibition (INH) [1]	IC50 [2] [nM]	Ratio IC50 [3]	IC50 [4] [nM]	inhibition at 100 µM [1] [%]	inhibition (INH) [5]
COc1ccc2oc(=O)c(-c3cccc(C)c3)cc2c1	Not Active	17.1	> 5880	–	–	–
Cc1ccc2oc(=O)c(-c3ccccc3O)cc2c1	–	120	180	21600	–	–
COc1cccc(-c2cc3cc(C)ccc3oc2=O)c1	Not Active	–	> 125000	–	–	–
Cc1ccc(-c2cc3cc(C)ccc3oc2=O)cc1	Not Active	–	–	–	–	–
COc1ccc(-c2cc3cc(C)ccc3oc2=O)cc1	Not Active	–	> 7660	–	–	–
Cc1ccc2oc(=O)c(-c3ccc(O)cc3)cc2c1	Not Active	–	–	–	–	–
COc1cc(-c2cc3cc(C)ccc3oc2=O)c(Br)c(OC)c1OC	Not Active	–	–	–	–	Not Active
COc1ccccc1-c1cc2cc(C)ccc2oc1=O	Not Active	–	–	–	–	Not Active
Cc1ccc(-c2cc3cc(OC4CCCC4)ccc3oc2=O)cc1	Not Active	14500	> 6.9	–	–	–
COc1ccc2oc(=O)c(-c3ccc(C)cc3)cc2c1	Not Active	1.52	> 6790	–	–	–
COc1cc(OC)c(Br)c(-c2cc3cc(C)ccc3oc2=O)c1	Not Active	54000	> 1.9	–	–	–

Now from value to compound:

inhibition (INH) [1]	IC50 [2] [nM]	Ratio IC50 [3]	IC50 [4] [nM]	inhibition at 100 µM [1] [%]	inhibition (INH) [5]	Compound
Not Active	0.74	> 136000	–	–	–	COc1ccc(-c2cc3cc(C)ccc3oc2=O)cc1Br
–	15	> 6670	–	40	–	Cc1cccc(-c2cc3cc(C)ccc3oc2=O)c1
–	2.73	9210	25100	–	–	COc1ccc(-c2cc3cc(C)ccc3oc2=O)cc1OC
Not Active	–	> 352	–	–	–	Cc1ccc2oc(=O)c(-c3ccccc3)cc2c1
–	650	54	35000	–	–	Cc1ccc2oc(=O)c(-c3cccc(O)c3)cc2c1
–	180	> 555	–	40	–	CC(=O)COc1cccc(-c2cc3cc(C)ccc3oc2=O)c1
Not Active	5520	> 18	–	–	–	CC(=O)COc1ccc2oc(=O)c(-c3ccc(C)cc3)cc2c1
Not Active	–	> 11100	–	–	–	COc1cc(OC)cc(-c2cc3cc(C)ccc3oc2=O)c1
–	67.1	372	24900	–	–	Cc1ccc(-c2cc3cc(O)ccc3oc2=O)cc1
Not Active	–	> 623	–	–	–	COc1cc(-c2cc3cc(C)ccc3oc2=O)cc(OC)c1OC
Not Active	3.25	> 31200	–	–	–	COc1cc(-c2cc3cc(C)ccc3oc2=O)ccc1Br
